The source made the active and inactive calls. No cut-off for these calls is given here.
Key:
[1] = system: A549; test: Antiproliferative activity against human A549 cells assessed as cell growth inhibition measured after 72 hrs by MTT assay; format: functional, cell-based; details: A549, 72 h
Outline: (§1)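 Cells seeded at 2.5 × 10^4 cells/well, allowed 24 h before dosing, then exposed to increasing concentrations (0.5% DMSO final) for 72 h at 37 °C, 5% CO2. MTT added at 1 mg/mL final in complete media for 2 h, formazan dissolved in DMSO, absorbance read at 570 nm. 6–8 repeats per treatment; IC50 from concentration–response fit.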

[2] = system: MDA-MB-231; test: Antiproliferative activity against human MDA-MB-231 cells assessed as cell growth inhibition measured after 72 hrs by MTT assay; format: functional, cell-based; details: MDA-MB-231, 72 h; outline: as §1
[3] = Metabolic stability in human liver microsomes assessed as compound remaining preincubated for 10 mins followed by NADPH addition measured after 60 mins by HPLC analysis; format: ADME, Microsome; details: read-out: Stability
[4] = system: A549; test: Antiproliferative activity against human A549 cells assessed as cell growth inhibition measured at 100 uM after 72 hrs by MTT assay; format: functional; set-up: scale not given: the % may be the effect or the level left; outline: as §1
[5] = biological target: T1, 26S proteasome non-ATPase regulatory subunit 10 (Homo sapiens, UniProt O75832); test: Binding affinity to gankyrin (unknown origin) expressed in Escherichia coli BL21 (DE3) expression system assessed as dissociation constant at 1:1 protein to compound concentration by isothermal titration calorimetry
T1 sequence (O75832 whole entry): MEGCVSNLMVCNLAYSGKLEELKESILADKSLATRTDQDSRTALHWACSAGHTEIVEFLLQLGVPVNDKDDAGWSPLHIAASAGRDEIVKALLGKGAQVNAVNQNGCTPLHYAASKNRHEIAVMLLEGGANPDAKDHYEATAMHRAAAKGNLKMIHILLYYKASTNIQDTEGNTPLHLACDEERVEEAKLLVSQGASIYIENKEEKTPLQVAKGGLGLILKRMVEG

[6] = system: MDA-MB-231; test: Inhibition of colony formation in human MDA-MB-231 cells at 1.15 uM incubated for 48 hrs followed by replacement of fresh media every alternative day measured after 7 days by crystal violet staining based clonogenic assay relative to control; values are per cent of control; details: MDA-MB-231, 216 h
[7] = system: MDA-MB-231; test: Antitumor activity against human MDA-MB-231 cells tumor spheroids assessed as increase in dead cells by measuring red fluorescence intensity at 1.15 to 2.30 uM measured at 15 days by EthD-III staining based fluorescence microscopic analysis; format: functional, cell-based; details: dose 1.15-2.3 µM, time 15.0 day
Outline: (§2)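 Live/dead staining of 3D spheroids at day 15 after single-dose treatment: media replaced by kit reagent with calcein AM (live, green) and EthD-III (dead, red), 30 min in dark at room temperature, imaged at 4X by fluorescence microscopy. Mean ± SD, n = 4; unpaired Student's t-test.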

[8] = Cytotoxicity against HEK293 cells assessed as cell growth inhibition measured after 72 hrs by MTT assay; format: toxicity, cell-based; details: human; outline: as §1
[9] = system: MDA-MB-231; test: Antitumor activity in human MDA-MB-231 cells cultured as 3D spheroids assessed as fold decrease in spheroid volume at 2.30 uM measured up to 15 days by inverted microscopic analysis; format: functional; details: dose 2.3 µM; time <= 15 day
Outline: (§3)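 Spheroids formed from 2000 cells/well in ultra-low attachment U-bottom wells over 3 days, then given a single dose on day 3. Half the media was replenished every 3 days. Transmitted-light images were taken through day 15, and spheroid volume was computed from images and expressed as fold-difference. Mean ± SD, n = 8; unpaired t-test.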

[10] = system: MDA-MB-231; test: Antitumor activity in human MDA-MB-231 cells cultured as 3D spheroids assessed as fold decrease in spheroid volume at 1.15 uM measured up to 15 days by inverted microscopic analysis; format: functional; details: time <= 15 day; outline: as §3
[11] = biological target: T2, 26S proteasome non-ATPase regulatory subunit 10 (Homo sapiens) (UniProt O75832); test: Binding affinity to gankyrin (unknown origin) expressed in Escherichia coli BL21 (DE3) expression system assessed as formation of white precipitation of the compound at 1.5 uM
T2 sequence (whole entry): T1 sequence (O75832 whole entry)

[12] = Antiproliferative activity against human HuH-6 cells assessed as cell growth inhibition measured after 72 hrs by MTT assay; format: functional, cell-based; details: HuH-6, 72 h; outline: as §1
[13] = biological target: T2, 26S proteasome non-ATPase regulatory subunit 10 (Homo sapiens); test: Binding affinity to gankyrin (unknown origin) expressed in Escherichia coli BL21 (DE3) expression system assessed as decrease in thermal denaturation at 1.5 uM measured at 5 to 90 degreeC by circular dichroism spectropolarimeter analysis
Outline: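 Recombinant His-tagged gankyrin expressed in E. coli BL21(DE3) Codon+RIL (IPTG 1 mM, 25 °C, ~5 h) and purified by Ni2+-IMAC. Thermal denaturation followed by CD at 217 nm over 5–90 °C with compound at 1.5 μM.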

[14] = biological target: T2, 26S proteasome non-ATPase regulatory subunit 10 (Homo sapiens); test: Binding affinity to gankyrin (unknown origin) assessed as change in melting temperature at 300 uM by SYPRO orange staining based thermal shift assay
[15] = system: MDA-MB-231; test: Antitumor activity against human MDA-MB-231 cells tumor spheroids assessed as decrease in live cells by measuring green fluorescence intensity at 1.15 to 2.30 uM measured at 15 days by calcein AM staining based fluorescence microscopic analysis; format: functional, cell-based; details: dose 1.15-2.3 µM, time 15.0 day; outline: as §2
[16] = system: MDA-MB-231; test: Inhibition of gankyrin-proteasome protein-protein interaction in human MDA-MB-231 cells assessed as increase in Rb level at 0.30 to 2.50 uM measured after 48 hrs by Western blotting analysis; format: cell-based; details: dose 0.3-2.5 µM
Outline: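 Cells in 10 cm dishes treated with varying concentrations (0.5% DMSO final) or DMSO only for 48 h. Lysed in RIPA with protease/phosphatase inhibitors on ice for 60 min. 15 μg protein resolved under reducing conditions, transferred to PVDF, and probed for p53, phospho-p53 S6/S15, Rb, gankyrin and cyclophilin. Detection by HRP-secondary ECL.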

Row | SMILES | IC50 [1] | IC50 [2] | further results
1 | COC(=O)c1ccc(-n2nncc2CCCOS(=O)(=O)c2ccc(C)cc2)cc1 | > 100 µM | 58.1 µM | –
2 | COC(=O)c1ccc(-c2cn(CCCOS(=O)(=O)c3ccc(C)cc3)nn2)cc1 | > 100 µM | 39.1 µM | –
3 | COC(=O)c1ccc(-n2cc(CCCOS(=O)(=O)c3ccc(C)cc3)nn2)cc1 | > 100 µM | > 100 µM | remaining at 1 h [3]: 50%; Activity [4]: 0%; Kd [5]: 0.532 µM
4 | COC(=O)c1ccc(-n2cc(CCCNC(=O)c3ccc(C)cc3)nn2)cc1 | > 100 µM | > 100 µM | –
5 | COC(=O)c1ccc(-n2cc(CCCn3nnc(-c4ccc(C)cc4)n3)nn2)cc1 | > 100 µM | 36.5 µM | –
6 | COC(=O)c1ccc(-n2cc(CCCNc3ccc(C)cc3)nn2)cc1 | > 100 µM | 33 µM | –
7 | COC(=O)c1ccc(-n2cc(CCCC(=O)NS(=O)(=O)c3ccc(C)cc3)nn2)cc1 | > 100 µM | > 100 µM | –
8 | COC(=O)c1ccc(-c2nnc(CCCOS(=O)(=O)c3ccc(C)cc3)o2)cc1 | > 100 µM | > 100 µM | –

Now from value to molecule, other results behind:

Row | IC50 [1] | IC50 [2] | SMILES | further results
9 | > 100 µM | > 100 µM | COC(=O)c1ccc(-c2nnn(CCCOS(=O)(=O)c3ccc(C)cc3)n2)cc1 | –
10 | 79.5 µM | 79.1 µM | COC(=O)c1ccc(-n2cc(CCCc3nnc(-c4ccc(C)cc4)[nH]3)nn2)cc1 | –
11 | 7.9 µM | 8.1 µM | COC(=O)c1ccc(-n2cc(CCCC(=S)Nc3ccc(C)cc3)nn2)cc1 | –
12 | 36.4 µM | 11.6 µM | COC(=O)c1ccc(-n2cc(CCCNC(=O)Nc3ccc(C)cc3)nn2)cc1 | –
13 | 25 µM | 2.3 µM | Cc1ccc(NC(=O)CCCn2cc(-c3ccc(C(F)(F)F)cc3)nn2)cc1 | growth, % of control at 1.15 µM [6]: 75.3%; remaining at 1 h [3]: 84%; Activity [7]: Active; IC50 at 72 h [8]: > 100 µM; fold change (FC) [9]: 3.1; fold change (FC) [10]: 2.6; Activity [11]: Active; IC50 [12]: 3.1 µM; Activity [13]: Active; Activity [14]: Active; Activity [15]: Active; Activity [16]: Active

Reference: ChEMBL document CHEMBL5120910, “Small-Molecule Gankyrin Inhibition as a Therapeutic Strategy for Breast and Lung Cancer” (J Med Chem, 2022)
